Assay results as given in ChEMBL document CHEMBL1130401, “Retinoic acid conjugates as potential antitumor agents: synthesis and biological activity of conjugates with Ara-A, Ara-C, 3(2H)-furanone, and aniline mustard moieties” (J Med Chem, 1997).
Values after ≈ are worked out from the molar mass of the structure shown.

Key:
HL-60 [1] = test: Differentiating activity of compound in HL60 cells at conc 10 ug/mL; assay type: functional, Homo sapiens
Outline: (§1)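 10⁶ HL-60 cells were exposed to compound for 6 days, then resuspended in RPMI-1640 with 20% FBS and 2 mM L-glutamine. An equal volume of fresh NBT solution (2 mg/mL, with PMA 200 ng/mL in PBS pH 7.2) was added and incubated 40 min at 37 °C with shaking. Cells were chilled, pelleted and resuspended. Formazan-positive cells were counted by hemocytometer (≥200 cells scored). Untreated cultures served as controls.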

HL-60 [2] = test: The cytotoxic activity in HL-60 cells; assay type: functional, cell-based; conditions: Homo sapiens
Outline: (§2)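 HL-60 cells from ATCC. Each well received 7.5 × 10⁴ cells plus test compound. Cells grew for 72 h at 37 °C in humidified, CO₂-controlled air, with growth linear over this period. Cells were then counted in a Coulter counter. IC50 is the concentration that cut cell number by 50%.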

HL-60 [3] = test: Differentiating activity of compound in HL60 cells at conc 50 ug/mL; assay type: functional, Homo sapiens; outline: as §1
HL-60 [4] = test: Differentiating activity of compound in HL60 cells at conc 0.5 ug/mL; assay type: functional, Homo sapiens; outline: as §1
HL-60 [5] = test: Differentiating activity of compound in HL60 cells at conc 2 ug/mL; assay type: functional, Homo sapiens; outline: as §1
HL-60 [6] = test: Differentiating activity of compound in HL60 cells at conc 0.08 ug/mL; assay type: functional, Homo sapiens; outline: as §1
HL-60 [7] = test: Differentiating activity of compound in HL60 cells at conc 0.4 ug/mL; assay type: functional, Homo sapiens; outline: as §1
HL-60 [8] = test: Differentiating activity of compound in HL60 cells at conc 0.016 ug/mL; assay type: functional, Homo sapiens; outline: as §1
HL-60 [9] = test: Differentiating activity of compound in HL60 cells at conc 0.0003 ug/mL; assay type: functional, Homo sapiens
HL-60 [10] = test: Differentiating activity of compound in HL60 cells at conc 0.003 ug/mL; assay type: functional, Homo sapiens
HL-60 [11] = test: Differentiating activity of compound in HL60 cells at conc 0.03 ug/mL; assay type: functional, Homo sapiens
HL-60 [12] = test: Differentiating activity of compound in HL60 cells at conc 1.4 ug/mL; assay type: functional, Homo sapiens
HL-60 [13] = test: Differentiating activity of compound in HL60 cells at conc 2.8 ug/mL; assay type: functional, Homo sapiens
HL-60 [14] = test: Differentiating activity of compound in HL60 cells at conc 5.6 ug/mL; assay type: functional, Homo sapiens
HL-60 [15] = test: Differentiating activity of compound in HL60 cells at conc 0.05 ug/mL; assay type: functional, Homo sapiens; outline: as §1
HL-60 [16] = test: Differentiating activity of compound in HL60 cells at conc 0.2 ug/mL; assay type: functional, Homo sapiens; outline: as §1
HL-60 [17] = test: Differentiating activity of compound in HL60 cells at conc 0.32 ug/mL; assay type: functional, Homo sapiens; outline: as §1
HL-60 [18] = test: (§3) Differentiating activity of compound in HL60 cells at conc 1 ug/mL; assay type: functional, Homo sapiens; outline: as §1
HL-60 [19] = test: (§4) Differentiating activity of compound in HL60 cells at conc 4 ug/mL; assay type: functional, Homo sapiens; outline: as §1
HL-60 [20] = test: Cytotoxic activity in HL-60 cells; assay type: functional, cell-based; conditions: Homo sapiens; outline: as §2
HL-60 [21] = test: as §4; assay type: functional, Homo sapiens; remark: listed apart in the source
Outline: (§5)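 HL-60 (ATCC) cells exposed to compound for 6 days; 10⁶ cells resuspended in 1 mL RPMI-1640 with 20% FBS and 2 mM L-glutamine, mixed with 1 mL fresh NBT (2 mg/mL) containing PMA 200 ng/mL in PBS pH 7.2, 40 min at 37 °C shaking, ice-stopped, pelleted. Formazan-positive cells counted by hemocytometer light microscopy, ≥200 cells scored; value = % NBT-positive cells.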

HL-60 [22] = test: as §3; assay type: functional, Homo sapiens; outline: as §5; remark: listed apart in the source

Nc1ncnc2c1ncn2[C@@H]1O[C@H](CO)[C@@H](O)[C@@H]1O [VIDARABINE]
NBT positive cells (HL-60 [1]): 9% | IC50 (HL-60 [2]): 20.9 µg/mL (≈ 78.2 µM) | NBT positive cells (HL-60 [3]): 12%

CC1=C(/C=C/C(C)=C/C=C/C(C)=C/C(=O)O[C@H]2C(O)[C@@H](CO)O[C@H]2n2cnc3c(N)ncnc32)C(C)(C)CCC1 (some centres not stated)
NBT positive cells (HL-60 [4]): 34% | NBT positive cells (HL-60 [5]): 36% | IC50 (HL-60 [2]): 1.96 µg/mL (≈ 3.57 µM)

Nc1ccn([C@@H]2O[C@H](CO)[C@@H](O)[C@@H]2O)c(=O)n1 [CYTARABINE]
NBT positive cells (HL-60 [6]): 5% | NBT positive cells (HL-60 [7]): 20% | IC50 (HL-60 [2]): 0.029 µg/mL (≈ 0.119 µM) | NBT positive cells (HL-60 [8]): 8%

CC1=C(/C=C/C(C)=C/C=C/C(C)=C/C(=O)O)C(C)(C)CCC1 [TRETINOIN]
NBT positive cells (HL-60 [9]): 34% | NBT positive cells (HL-60 [10]): 67% | NBT positive cells (HL-60 [11]): 89%

C[S+](C)[O-] [DIMETHYL SULFOXIDE]
NBT positive cells (HL-60 [12]): 12% | NBT positive cells (HL-60 [13]): 28% | NBT positive cells (HL-60 [14]): 53%

CC1=C(/C=C/C(C)=C/C=C/C(C)=C/C(=O)Nc2ncnc3c2ncn3[C@@H]2O[C@H](CO)C(O)[C@@H]2O)C(C)(C)CCC1 (some centres not stated)
NBT positive cells (HL-60 [15]): 41% | NBT positive cells (HL-60 [16]): 46% | IC50 (HL-60 [2]): < 0.32 µg/mL

CC1=C(/C=C/C(C)=C/C=C/C(C)=C/C(=O)OC/C=C(\C)C2=CC(=O)C(C)(C)O2)C(C)(C)CCC1
NBT positive cells (HL-60 [6]): 33% | NBT positive cells (HL-60 [17]): 34% | IC50 (HL-60 [2]): < 0.32 µg/mL

CC1=C(/C=C/C(C)=C/C=C/C(C)=C/C(=O)NCCCNC(=O)/C=C(C)/C=C/C=C(C)/C=C/C2=C(C)CCCC2(C)C)C(C)(C)CCC1
NBT positive cells (HL-60 [18]): 33% | IC50 (HL-60 [2]): 3.71 µg/mL (≈ 5.81 µM) | NBT positive cells (HL-60 [19]): 65%

CC1=C(/C=C/C(C)=C/C=C/C(C)=C/C(=O)Nc2ccn([C@@H]3O[C@H](CO)C(O)[C@@H]3O)c(=O)n2)C(C)(C)CCC1 (some centres not stated)
NBT positive cells (HL-60 [6]): 29% | NBT positive cells (HL-60 [17]): 37% | IC50 (HL-60 [2]): < 0.32 µg/mL

CC1=C(/C=C/C(C)=C/C=C/C(C)=C/C(=O)Nc2ncnc3c2ncn3[C@@H]2O[C@@H]3CO[Si](C(C)C)(C(C)C)O[Si](C(C)C)(C(C)C)OC3[C@@H]2O)C(C)(C)CCC1 (some centres not stated)
NBT positive cells (HL-60 [4]): 31% | NBT positive cells (HL-60 [5]): 31% | IC50 (HL-60 [2]): 2.08 µg/mL (≈ 2.63 µM)

CC1=C(/C=C/C(C)=C/C=C/C(C)=C/C(=O)Nc2ccn([C@@H]3O[C@@H]4CO[Si](C(C)C)(C(C)C)O[Si](C(C)C)(C(C)C)OC4[C@@H]3O)c(=O)n2)C(C)(C)CCC1 (some centres not stated)
NBT positive cells (HL-60 [15]): 44% | NBT positive cells (HL-60 [16]): 54% | IC50 (HL-60 [20]): < 0.32 µg/mL

CC1=C(/C=C/C(C)=C/C=C/C(C)=C/C(=O)Nc2ccc(N(CCCl)CCCl)cc2)C(C)(C)CCC1
NBT positive cells (HL-60 [21]): 43% | IC50 (HL-60 [2]): 3.7 µg/mL (≈ 7.18 µM) | NBT positive cells (HL-60 [22]): 24%
